The results in this text go back to ChEMBL document CHEMBL1155724, “Novel cytotoxic annonaceous acetogenins from Annona muricata” (J Nat Prod, 2001).

≈ marks a conversion by molar mass, not a printed value.

In one experiment the test system is HepG2. In words: Cytotoxicity against human HepG2 cells after 12 days by methylene blue colorimetric method. The format is functional, cell-based. The settings on record: HepG2, 288 h. Summed up:
(§1)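 Hep G2 and HBV-transfected Hep G2 (Hep 2,2,15) cells were grown in RPMI 1640 or DMEM with 10% FCS, 100 units/mL penicillin and 100 µg/mL streptomycin, at 37 °C in humidified 5% CO2. Viability was measured by methylene blue staining, read at 592 nm. IC50 is the concentration giving 50% lower absorbance than drug-free controls.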

Experiment [1] in a line: Cytotoxicity against human HepG2(2.2.15) cells after 12 days by methylene blue colorimetric method. The experiment is classed as functional, cell-based. The note with it: HepG2 2.2.15, 288 h. The method, boiled down: as §1

The term IC50 denotes the concentration at which inhibition is half-maximal. Higher therefore signals a need for much substance. For `CCCCC(O)C(O)C/C=C\CC[C@H](O)[C@@H]1CC[C@@H](CCCCCCCCCCCC[C@@H](O)CC2=C[C@H](C)OC2=O)O1` (stereo partly specified) [MURICIN F], the values for the IC50 (in the experiment on HepG2; in experiment [1]) were 0.0428 µg/mL (≈ 0.0719 µM) and 0.00386 µg/mL (≈ 0.00649 µM), respectively. For `CCCCCCCCCCCCC(O)C(O)CCC(O)C1CCC(CCCCCCC[C@@H](O)CC2=C[C@H](C)OC2=O)O1` (mixture of isomers) [MURICATETROCIN A/B], in that order: 0.0495 µg/mL and 0.00483 µg/mL. Turning to `COc1cccc2c1C(=O)c1c(O)c3c(c(O)c1C2=O)C[C@@](O)(C(=O)CO)C[C@@H]3O[C@H]1C[C@H](N)[C@H](O)[C@H](C)O1` [DOXORUBICIN], the IC50 in experiment [1] is 0.45 µg/mL (≈ 0.828 µM).

Compound `CCCCCC(O)C(O)CCCCCC[C@H](O)[C@@H]1CC[C@H](CCCCCCCCCC[C@H](O)CC2=C[C@H](C)OC2=O)O1` (stereo partly specified) [MURICIN B] returned an IC50 in experiment [1] of 0.00429 µg/mL (≈ 0.00719 µM). On to `CCCCCC(O)C(O)CCCCCC[C@@H](O)[C@H]1CC[C@H](CCCCCCCCCC[C@@H](O)CC2=C[C@H](C)OC2=O)O1` (stereo partly specified) [MURICIN A], for which, in experiment [1], the midpoint of inhibition, the IC50, lay at 0.00513 µg/mL (≈ 0.00859 µM).

The compound `CCCCCCCC(O)C(O)CC[C@H](O)[C@@H]1CC[C@H](CCCCCCCCCCCC[C@@H](O)CC2=C[C@H](C)OC2=O)O1` (stereo partly specified) [MURICIN C] yielded a half-maximal inhibitory concentration (IC50) in experiment [1] of 0.00387 µg/mL (≈ 0.00648 µM). Take `CCCCCCCC(O)C(O)CC[C@H](O)[C@@H]1CC[C@@H](CCCCCCCCCC[C@@H](O)CC2=C[C@H](C)OC2=O)O1` (stereo partly specified) [MURICIN D]: the IC50 is 0.00066 µg/mL (≈ 0.00116 µM) in the experiment with HepG2 and 0.048 µg/mL (≈ 0.0844 µM) in experiment [1]. On the same counts, the results for `CCCCCCCCCCCC[C@@H](O)[C@H]1CC[C@H]([C@H](O)CCCC[C@H](O)CCCCCCCC2=C[C@H](C)OC2=O)O1` [COROSSOLINE] are 0.353 µg/mL (≈ 0.608 µM) and 0.234 µg/mL (≈ 0.403 µM).

Take `CCCCCCCCCCCCCC[C@@H](O)[C@H]1CC[C@H]([C@H](O)CC[C@H](O)CCCCCCCC2=C[C@H](C)OC2=O)O1` [LONGIFOLICIN]: the IC50 in the experiment on HepG2 was determined as 0.000404 µg/mL (≈ 0.000695 µM); in experiment [1], 0.0049 µg/mL (≈ 0.00844 µM).

As to `CCCCCCCCCCCC[C@@H](O)[C@H]1CC[C@@H]([C@@H](O)CCCCC(=O)CCCCCCCC2=C[C@H](C)OC2=O)O1` [COROSSOLONE], the values for the half-maximal inhibitory concentration (IC50) (in the experiment with HepG2; in experiment [1]) were 0.48 µg/mL (≈ 0.829 µM) and 0.284 µg/mL (≈ 0.491 µM), respectively.
